Measured values taken from ChEMBL document CHEMBL4152216, “Syntheses and anti-pancreatic cancer activities of rakicidin A analogues” (Eur J Med Chem, 2018).

Tests used:
PANC-1 [1] = experiment: Cytotoxicity against human PANC1 cells after 72 hrs under normoxic condition by MTT assay; format: functional, cell-based; conditions: PANC-1, 72 h
Method in brief: (§1)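 PANC-1, PATU8988T and ASPC-1 cells were grown in DMEM with 10% FBS at 37 °C and 5% CO2, then seeded at 4000 cells/well. Compounds were added at various concentrations after 6 h. Normoxic plates stayed at 37 °C, 5% CO2. Hypoxic plates went into a chamber purged 10 min with 5% CO2/1% O2/94% N2, sealed, at 37 °C. After 72 h, MTT was added for 4 h, formazan dissolved in DMSO and read at 570 nm. IC50 is the mean ± SD of three independent experiments.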

PaTu 8988t [2] = experiment: Selectivity index, ratio of IC50 against human PA-TU-8988T cells under normoxic condition to IC50 for human PA-TU-8988T cells under hypoxic condition; format: functional
Method in brief: (§2)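 Hypoxic selectivity index is IC50 (normoxia)/IC50 (hypoxia). Both IC50s come from the 72 h MTT assay in the same cell line, run under normoxia (37 °C, 5% CO2) or a sealed 1% O2/5% CO2/94% N2 chamber, each the mean of three independent experiments.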

ASPC1 [3] = experiment: Selectivity index, ratio of IC50 against human Aspc-1 cells under normoxic condition to IC50 for human Aspc-1 cells under hypoxic condition; format: functional; method in brief: as §2
PaTu 8988t [4] = experiment: Cytotoxicity against human PA-TU-8988T cells after 72 hrs under normoxic condition by MTT assay; format: functional, cell-based; method in brief: as §1
PANC-1 [5] = experiment: Selectivity index, ratio of IC50 against human PANC1 cells under normoxic condition to IC50 for human PANC1 cells under hypoxic condition; format: functional; method in brief: as §2
PANC-1 [6] = experiment: Cytotoxicity against human PANC1 cells after 72 hrs under hypoxic condition by MTT assay; format: functional, cell-based; conditions: PANC-1, 72 h; method in brief: as §1
PaTu 8988t [7] = experiment: Cytotoxicity against human PA-TU-8988T cells after 72 hrs under hypoxic condition by MTT assay; format: functional, cell-based; method in brief: as §1
ASPC1 [8] = experiment: Cytotoxicity against human Aspc-1 cells after 72 hrs under normoxic condition by MTT assay; format: functional, cell-based; conditions: ASPC1, 72 h; method in brief: as §1
ASPC1 [9] = experiment: Cytotoxicity against human Aspc-1 cells after 72 hrs under hypoxic condition by MTT assay; format: functional, cell-based; conditions: ASPC1, 72 h; method in brief: as §1
PANC-1 [10] = experiment: Inhibition of cancer stem cell population of human PANC1 cells assessed as CD24+/CD44+/ESA+ cell population level at 0.15 uM after 48 hrs by flow cytometric analysis (reference value: 1.7%); format: functional; parameters: scale not given: the % may be the effect or the level left
[11] = target: T1, Aldehyde dehydrogenase, mitochondrial (Homo sapiens) (UniProt P05091); experiment: Inhibition of ALDH in human PANC1 cells assessed as aldefluor positive cells at 0.2 uM after 72 hrs by aldefluor assay (reference value: 12.5%); format: cell-based; parameters: scale not given: the % may be the effect or the level left
T1 sequence (whole entry): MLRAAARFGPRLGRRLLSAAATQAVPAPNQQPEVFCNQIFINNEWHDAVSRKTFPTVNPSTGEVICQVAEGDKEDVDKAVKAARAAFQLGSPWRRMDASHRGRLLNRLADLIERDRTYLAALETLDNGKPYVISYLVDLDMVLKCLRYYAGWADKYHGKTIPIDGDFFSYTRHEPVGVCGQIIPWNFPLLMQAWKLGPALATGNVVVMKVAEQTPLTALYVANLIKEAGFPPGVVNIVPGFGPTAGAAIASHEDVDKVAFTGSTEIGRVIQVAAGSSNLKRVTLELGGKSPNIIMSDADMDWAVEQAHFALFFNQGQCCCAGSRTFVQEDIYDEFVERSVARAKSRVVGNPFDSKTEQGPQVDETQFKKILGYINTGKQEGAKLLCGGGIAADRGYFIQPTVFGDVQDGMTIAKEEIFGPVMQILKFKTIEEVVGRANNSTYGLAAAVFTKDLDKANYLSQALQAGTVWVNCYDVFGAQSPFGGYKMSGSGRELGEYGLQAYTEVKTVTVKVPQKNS
Method in brief: (§3)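 PANC-1 cells were seeded at 5×10^4 cells/well and exposed after 6 h to compound (0.2 µM; ADR 0.5 µM) for 72 h. Living cells were suspended in assay buffer and incubated with Aldefluor substrate for 60 min at 37 °C. A parallel sample received substrate plus the ALDH inhibitor DEAB as negative control. Readout was percentage of ALDH+ cells, mean ± SEM, n = 3.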

[12] = target: T1, Aldehyde dehydrogenase, mitochondrial (Homo sapiens); experiment: Inhibition of ALDH in human PANC1 cells assessed as aldefluor positive cells at 0.2 uM after 72 hrs in presence of DEAB by aldefluor assay (reference value: 0.455%); format: cell-based; parameters: scale not given: the % may be the effect or the level left; method in brief: as §3
PANC-1 [13] = experiment: Antitumor activity against human PANC1 cells xenografted in BALB/c nude mouse assessed as reduction in tumor initiating cell frequency at 0.1 to 0.25 uM measured after 7 days; format: functional
Method in brief: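 PANC-1 cells were treated in vitro with compound (ADR at 0.5 µM) for 48 h, collected, and injected subcutaneously at limiting cell doses into 5-week-old female BALB/c nude mice. Tumor formation rate was scored after 7 days. Tumor-initiating frequency was derived by limiting-dilution analysis with Poisson statistics against vehicle.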

PANC-1 [14] = experiment: Inhibition of tumorsphere formation in human PANC1 cells assessed as reduction in number of tumor spheres at 0.25 uM after 7 days; format: functional
Method in brief: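 Tumorsphere formation: single-cell PANC-1 suspensions were plated in ultra-low-attachment wells at 2,000 cells/mL in Complete MammoCult medium, with compound at 0.25 µM. Tumorspheres were counted after 7 days. Three repeats, mean ± SEM.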

Row | Activity [11] [%] | Activity [12] [%] | SMILES | IC50 (PANC-1 [1]) [nM] | Ratio IC50 (PaTu 8988t [2]) | Ratio IC50 (ASPC1 [3]) | IC50 (PaTu 8988t [4]) [nM] | Ratio IC50 (PANC-1 [5]) | IC50 (PANC-1 [6]) [nM] | IC50 (PaTu 8988t [7]) [nM] | IC50 (ASPC1 [8]) [nM] | IC50 (ASPC1 [9]) [nM] | Activity (PANC-1 [10]) [%] | fold change (FC) (PANC-1 [13]) | fold change (FC) (PANC-1 [14])
1 |  |  | C=C1/C=C/C(=O)N(C)CC(=O)N[C@@H]([C@H](O)C(=O)OC)C(=O)O[C@@H]([C@H](C)CCCCCCCCCCCC(C)C)[C@H](C)C(=O)N1 | 270 | 3.91 | 3.63 | 450 | 2.98 | 90 | 120 | 540 | 150 | 0.83 |  | 
2 |  |  | C#CCOC(=O)C[C@@H]1NC(=O)CN(C)C(=O)/C=C/C(=C)NC(=O)[C@@H](C)[C@H]([C@H](C)CCCCCCCCCCCC(C)C)OC1=O | 150 | 2.8 | 2.23 | 300 | 2.21 | 66 | 110 | 260 | 120 | 1.9 |  | 
3 |  |  | C=C1/C=C/C(=O)N(C)CC(=O)N[C@@H](CC(=O)OCC)C(=O)O[C@@H]([C@H](C)CCCCCCCCCCCC(C)C)[C@H](C)C(=O)N1 | 180 | 2.89 | 1.85 | 320 | 2.43 | 74 | 110 | 280 | 150 |  |  | 
4 |  |  | C=C1/C=C/C(=O)N(C)CC(=O)N[C@@H](Cc2ccccc2)C(=O)O[C@@H]([C@H](C)CCCCCCCCCCCCCC)[C@H](C)C(=O)N1 | 430 | 2.14 | 2.4 | 1400 | 3.76 | 120 | 650 | 1400 | 600 | 1.6 |  | 
5 |  |  | C=C1/C=C/C(=O)N(C)CC(=O)N[C@@H](CC(=O)NC)C(=O)O[C@@H]([C@H](C)CCCCCCCCCCCCCC)[C@H](C)C(=O)N1 | 170 | 4.42 | 10.98 | 260 | 4.44 | 38 | 60 | 500 | 46 | 0.33 |  | 
6 |  |  | C=C1/C=C/C(=O)N(C)CC(=O)N[C@@H](CC(=O)OC(C)C)C(=O)O[C@@H]([C@H](C)CCCCCCCCCCCC(C)C)[C@H](C)C(=O)N1 | 1800 |  |  |  | 2.6 | 700 |  |  |  |  |  | 
7 |  |  | C=C1/C=C/C(=O)N(CC(F)(F)F)CC(=O)N[C@@H]([C@H](O)C(=O)OC)C(=O)O[C@@H]([C@H](C)CCCCCCCCCCCC(C)C)[C@H](C)C(=O)N1 | 2500 |  |  |  | 1.72 | 1500 |  |  |  |  |  | 
8 |  |  | CC(=O)O[C@H]1C(=O)[C@@]2(C)[C@H]([C@H](OC(=O)c3ccccc3)[C@]3(O)C[C@H](OC(=O)[C@H](O)[C@@H](NC(=O)c4ccccc4)c4ccccc4)C(C)=C1C3(C)C)[C@]1(OC(C)=O)CO[C@@H]1C[C@@H]2O [PACLITAXEL] |  |  |  |  |  |  |  |  |  | 1.6 |  | 
9 |  |  | C=C1/C=C/C(=O)N(CCCCCC)CC(=O)N[C@@H]([C@H](O)C(=O)OC)C(=O)O[C@@H]([C@H](C)CCCCCCCCCCCC(C)C)[C@H](C)C(=O)N1 | > 50000 |  |  |  | >7.11 | 7000 |  |  |  |  |  | 
10 | 0.46 | 0.544 | C=C1/C=C/C(=O)N(C)CC(=O)N[C@@H]([C@H](O)C(N)=O)C(=O)O[C@@H]([C@H](C)CCCCCCCCCCCC(C)C)[C@H](C)C(=O)N1 | 220 | 7.54 | 8.4 | 240 | 5.24 | 42 | 33 | 680 | 82 | 0.43 | 4.7 | 4
11 |  |  | C=C1/C=C/C(=O)N(C)CC(=O)O[C@@H](CCCCCCCCCCCCC)[C@H](C)C(=O)[C@](C)(O)C(=O)NCC(=O)N1 | 650 |  |  |  | 43.33 | 15 |  |  |  |  |  | 
